Only some compounds are listed: those with a hit (about 3.8% of all), similar ones and a draw of the others.
SDO1 yeast rescue – restores growth of sdo1-depleted yeast. S. cerevisiae sdo1-depleted JHY4D growth rescue, OD600 30 h; stronger effect = higher value; pdr5 snq2 efflux-pump mutant strain. z-score at 10 µM. 0.21% of 140,000 active;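 active = z-score above 3 at both the 24 hr and the 30 hr optical density reads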
Yeast life ext – yeast lifespan extension; S. cerevisiae growth with nicotinamide, OD615; deaD strain in restrictive glucose medium; inhibition of the nicotinamide effect, % at 10 µM; 0.68% of 130,000 active; AID 775;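 active = inhibition above a set limit, placed 3 SD over the median of all compounds, cut at about 26% in these data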
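Measured by: optical density (absorbance) at 615 nm; System: modified budding yeast, DeaD strain; Medium: restrictive CSMM-D dextrose medium; Timing: 4 h preincubation then 48 h treatment at 30 °C.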
Measles CPE – protection of cells from measles virus; Measles virus-infected cells, CPE protection, absorbance; protection (pct of control), % at 4 µM; 1.5% of 140,000 active; in the data active = protection mostly above about 24%, no sharp cut-off; inactive = mostly below about 26%
BB579 growth dn – chemicals that inhibit yeast BB579 growth in restrictive medium (lifespan-shortening candidates). S. cerevisiae BB579 growth, OD615, 48 h. inhibition, % at 10 µM. 0.51% of 140,000 active. AID 804;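 active = inhibition above a set limit, 3 SD over the mean compound inhibition, cut at about 44% in these data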
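Detection: OD615 turbidity measurement; Material: Saccharomyces cerevisiae DeaD strain BB579, replicative lifespan model yeast; Timing: 48 h exposure, 30 °C; Doses: single 10 µM dose; Medium: CSMM-D restrictive synthetic medium containing dextrose (glucose); Controls: amphotericin B at 10 µg/mL as positive control.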
RAM inhibit – yeast RAM network inhibition. S. cerevisiae dse1pr::URA3 reporter, 5-FOA growth OD615, 2 d; analog-sensitive cbk1-as2 kinase mutant strain. inhibition, % at 50 µM. 1.8% of 190,000 active. AID 868;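 active = inhibition above a set limit, 3 SD over mean compound inhibition, cut at about 8.4% in these data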;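 also: inhibition rescues growth on 5-FOA so higher OD means more RAM inhibition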
Numbers stand for hits; 0 = inactive; - = no result shown.

SMILES	SDO1 yeast rescue	Yeast life ext	Measles CPE	BB579 growth dn	RAM inhibit
O=[N+]([O-])c1cc(/C=N/Nc2nc3ccccc3[nH]2)c(O)cc1O	0	0	0	0	0
CC(=O)n1cc(C(C[N+](=O)[O-])SCCN)c2ccccc21 (stereo not given)	0	0	0	73	0
CCCC(=O)Nc1ccccc1-c1nnn(CC(=O)Nc2ccc(OC)cc2)n1	0	0	0	0	0
CN(C)c1ccc(/C=C/c2cc[n+](C)cc2)cc1	0	0	49	0	0
O=C(COc1ccc(Br)cc1)N1CCN(c2ccccc2)CC1	0	0	35	0	0
CCOC(=O)Cc1csc(N)n1	0	0	0	0	0
COC(=O)CC1COc2ccccc2N1C(=O)c1cccc(Cl)c1 (stereo not given)	0	0	26	0	0
COc1ccc(C/C(C)=N/NC(=S)Nc2ccc(C)c(C)c2)cc1	0	0	20	0	0
Nc1cccc2nc3ccccc3cc12	0	0	0	59	0
CCCCCCCCNC(=O)c1cnsn1	0	0	0	0	0
CCc1nnc(NC(=O)CSc2nnc(COc3ccccc3)n2-c2ccc(C)cc2)s1	0	0	0	0	0
Cc1ccc(NC(=O)c2cccs2)cc1	0	0	0	0	0
O=C(NCc1cccc(CNC(=O)C(=O)NCc2ccco2)c1)C(=O)NCc1ccco1	-	-	-	-	0
COc1ccc(-c2nnc(SCC(=O)NCc3ccco3)n2C)cc1	0	0	0	0	0
COc1cc(/C=N/NS(=O)(=O)c2ccc(C(C)(C)C)cc2)cc([N+](=O)[O-])c1O	-	-	-	-	0
CN1CCN(Cc2c(O)ccc3occ(C(=O)c4ccccc4)c23)CC1	0	0	0	0	0
CCCCCN1CSC(=S)N(Cc2ccccc2)C1	0	27	0	0	0
CN1CCN(C(=O)C(N)Cc2ccccc2)CC1 (stereo not given)	-	-	-	-	0
FC(F)Sc1nc(-c2ccccc2)c(-c2ccccc2)n1C(F)F	0	0	34	0	0
CCOC(=O)C/C(C)=N/NC(=O)Nc1ccccc1	0	31	0	0	0
CNc1ccccc(-c2ccc3cc4c(cc3n2)OCO4)c1=O	0	0	0	0	0
O=C1c2ccccc2N2C(=O)c3ccccc3C2N1O (stereo not given)	0	39	0	0	0
O=C(Nc1ccc(C(F)(F)F)cc1)c1cc(S(=O)(=O)NCC2COc3ccccc3O2)ccc1F (stereo not given)	0	0	0	0	8.4
Cc1cc(C)n(CCc2nc(-c3ccc(-c4ccccc4)cc3)cs2)n1	0	0	0	0	8.7
O=C(NCc1cccnc1)C(=O)Nc1ccc([N+](=O)[O-])cc1	-	-	-	-	0
SMILES	SDO1 yeast rescue	Yeast life ext	Measles CPE	BB579 growth dn	RAM inhibit
O=C(Oc1ccc2cc(Br)ccc2c1)N1CCCCCC1	0	0	0	0	0
CC(=O)C(C(C)=O)c1c(Cl)c(O)c(O)c2c(C(=O)c3ccccc3)coc12	0	37	0	0	0
Cn1c(=O)c2c(ncn2CCCNC2=CC(C)(C)CC(=O)C2)n(C)c1=O	0	0	17	0	0
COc1ccc(-c2cc(C(=O)Nc3ccccc3SC)no2)cc1OC	0	0	0	0	8.7
CCN(CC)C(=O)Cn1c(=O)n(-c2ccc(CC(=O)NCc3ccccc3)cc2)c(=O)c2sccc21	-	-	-	-	0
Cc1ccc(N=Nc2c(N)[nH]n3c(=O)cc(-c4ccccc4)nc23)cc1	0	0	0	0	8.7
CCc1nnc(NC(=O)Cn2nc(-c3ccccc3OC)ccc2=O)s1	0	0	0	0	0
COc1ccccc1CNC(=O)C(CC(C)C)NS(=O)(=O)c1ccc2c(c1)oc(=O)n2C (stereo not given)	0	0	0	0	0
CCOc1ccc(-c2nc(-c3ccc(OC)cc3)no2)cc1OCC	0	0	0	0	9.1
O=C1CC(c2ccc(F)cc2)CC(O)=C1C=NCCN1CCN(C(=O)Nc2ccccc2)CC1 (stereo not given)	0	90	0	0	0
O=C(c1ccc(Br)cc1)c1sc(N2CCOCC2)nc1-c1ccccc1	-	-	-	-	9.4
CCN(CC)C(=O)C1CCCN(C(=O)Nc2ccccc2)C1 (stereo not given)	0	0	35	0	0
CN1CCN(C(=S)NC(=O)c2ccco2)CC1	-	-	-	-	0
COc1ccc(CCNS(=O)(=O)c2ccc3c(c2)CCN3C(=O)C2CC2)cc1OC	0	0	0	0	0
Cc1sc(NC(=O)c2ccco2)c(C(c2cccnc2)N2CCN(c3ccc(F)cc3)CC2)c1C (stereo not given)	0	0	0	0	8.4
Cc1ncc(CO)c2cc(C(N)=O)c(=Nc3ccccc3)oc12	0	0	48	0	0
CC(C)(O)c1cn(-c2nonc2N)nn1	0	0	0	0	0
CC(C)C(NC(=O)COc1ccccc1)C(=O)O (stereo not given)	0	0	44	0	0
CC1=C(C(=O)OCC2CCCO2)C(c2ccc(C)cc2)C2=C(CC(C)(C)CC2=O)N1 (stereo not given)	-	-	-	-	0
N/C(Cc1nc(-c2ccc(Br)cc2)cs1)=N\O	-	-	-	-	0
Cc1cc(Nc2ccccc2)nc(NCc2ccccc2)n1	0	0	0	0	0
O=C(CCc1nnc(Cc2c[nH]c3ccccc23)o1)NC(C1CC1)C1CC1	-	-	-	-	0
COc1ccccc1/C=C/C=N/n1c(-c2cc(C)[nH]n2)n[nH]c1=S	0	0	57	0	0
COc1cc(C)c(C)cc1S(=O)(=O)N1CCCCC1c1cccnc1 (stereo not given)	0	0	51.1	0	0
Cc1nn(C)c(C)c1CNC(=O)c1nn2c(c1Cl)NC(c1cccs1)CC2C(F)(F)F (stereo not given)	0	0	0	0	0
SMILES	SDO1 yeast rescue	Yeast life ext	Measles CPE	BB579 growth dn	RAM inhibit
Cc1ccc(C)n1-c1ccc(C(=O)NN=C2CCCC2)cc1	-	-	-	-	0
Cn1c(=O)n(C)c2cc(/C=N/NC(=O)c3ccc(Cl)cc3Cl)ccc21	0	0	0	0	0
CN1C(=O)C(C(=O)Nc2ccccc2F)c2ccccc21 (stereo not given)	0	45	0	0	0
Cc1ccc(C(=O)NCC(=O)OCC(=O)c2cc(C)n(Cc3ccco3)c2C)cc1	0	0	0	0	0
CC1COc2ccccc2N1C(=O)c1ccc(Cl)nc1 (stereo not given)	-	-	-	-	0
COc1ccc(-c2noc(-c3cccc(Cl)c3)n2)cc1OC	0	0	0	0	9.1
Clc1ccc(CNCCC2=CCCCC2)cc1	0	0	0	0	0
CCC1(C)C(Nc2c(C)cccc2C)=NC(=S)N1c1ccc(NC(C)=O)cc1 (stereo not given)	0	0	0	0	0
Cc1ccc(S(=O)(=O)NCCc2nnc3ccc(SCC(=O)Nc4nc5ccccc5s4)nn23)cc1	0	0	30	0	10
CCOc1ccc(NC(=O)Cn2nnc(-c3ccccc3NC(=O)c3cccs3)n2)cc1	0	0	0	0	8.4
CS(=O)(=O)Nc1cccc(C(=O)CC2(O)C(=O)Nc3ccccc32)c1 (stereo not given)	0	0	0	0	0
